DENV2 CPE rescue: inhibitors of DENV2 cytopathic effect, primary screen, cell-based, plate reader, single concentration; 350,000 compounds, 1.7% hits; CPE inhibition, % at 9.99 µM; AID 651640, 2012; DENV2-infected cells, cytopathic effect rescue; in the data active = CPE inhibition above about 20%, passing the limit was not always enough; inconclusive = no clear call, values can overlap the other calls; tested in BHK-21 cells
SIRT5 block: SIRT5 desuccinylase inhibitors, primary screen, biochemical, fluorescence imaging, single point, set 5 | 330,000 compounds, 1.1% hits | NAD-dependent protein deacylase sirtuin-5, mitochondrial (Homo sapiens), Q9NXA8 | inhibition, % at 15 µM | Purified SirT5, succinyl-peptide AMC, trypsin-coupled fluorescence; in the data active = inhibition above about 15%; inconclusive = no clear call, values can overlap the other calls
Target sequence (Q9NXA8 whole entry, looked up): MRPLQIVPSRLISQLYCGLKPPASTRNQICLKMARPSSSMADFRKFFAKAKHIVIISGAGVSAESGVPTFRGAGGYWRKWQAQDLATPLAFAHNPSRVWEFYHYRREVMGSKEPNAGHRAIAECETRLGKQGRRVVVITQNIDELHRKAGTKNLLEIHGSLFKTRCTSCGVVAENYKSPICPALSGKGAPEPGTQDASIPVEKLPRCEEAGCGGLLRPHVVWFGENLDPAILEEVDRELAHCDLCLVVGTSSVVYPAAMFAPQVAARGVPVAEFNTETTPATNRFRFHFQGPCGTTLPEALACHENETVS
E-selectin induc: E-selectin induction in HUVECs, primary screen, imaging, HUVEC, immunofluorescence imaging, single point | activation, % at 7.58 µM | 260,000 compounds, 0.37% hits | P16581 | normalized: neutral wells 0, TNF-alpha wells 100;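 active = mean E-selectin-positive cell signal at least 10% of the positive control, reached in at least 60% of replicates, without over 20% cell loss; inconclusive = no rule given, readout overlaps actives, possibly toxicity-flagged; inactive = the rest, including those meeting only one limit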
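Read-out: % PE-positive cells | Test system: HUVEC | Doses: One compound dose added by pin transfer | Buffer or medium: EGM-2 over gelatin coat | Signal: Immunofluorescence imaging | Benchmarks: TNF-alpha, DMSO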
A number is an active result; . = inactive; ? = inconclusive; / = not tested or not shown; ! = repeats disagree. The list is not random: actives were taken first. Their share in the collection is about 2.9%.

SMILES	DENV2 CPE rescue	SIRT5 block	E-selectin induc
CN1C(=O)c2cc(NC(=O)c3ccc(F)c(F)c3)ccc2OC[C@@H]2O[C@@H](CC(=O)N[C@H]3CCN(Cc4ccccc4)C3)CC[C@H]21	.	.	.
C[C@@H]1CN([C@H](C)CO)C(=O)Cc2cc(NS(=O)(=O)c3ccc(F)cc3)ccc2O[C@H]1CN(C)S(=O)(=O)c1ccc(Cl)cc1	.	/	29
C[C@@H]1CN([C@H](C)CO)C(=O)Cc2cc(NS(=O)(=O)c3ccccc3)ccc2O[C@H]1CN(C)Cc1ccc(C(F)(F)F)cc1	.	.	.
O=S(=O)(c1ccc(F)cc1)N1CCCCN2[C@H](CO)[C@@H](c3ccc(C#CC4CC4)cc3)[C@H]2C1	.	.	.
O=C([C@@H]1[C@@H](CO)[C@@H]2Cn3c(ccc(-c4ccncc4)c3=O)[C@H]1N2Cc1ccccc1)N1CCOCC1	.	.	.
Cc1cc(C)nc(NC(N)=NCCc2ccccc2)n1	.	/	.
O=C(Nc1ccc2c(c1)OCO2)N1[C@@H]2CNC[C@H]1C2c1ccc(-c2ccncc2)cc1 (some centres not stated)	.	.	.
CCc1noc(C)c1C(=O)N1CCN(c2cccc(C)c2C)CC1	.	.	.
O=C(c1ccccc1F)N1CC[C@@H]2[C@H](CO)Nc3ccc(C#Cc4ccccc4F)cc3[C@@H]21	62	.	.
O=C(CCCCCCCC(=O)NNC(=O)Nc1ccccc1)NNC(=O)Nc1ccccc1	115	/	/
Cc1ccc(S(=O)(=O)Nc2ccc3c(c2)C(=O)N([C@@H](C)CO)C[C@H](C)[C@@H](CN(C)Cc2ccccc2)OCCCC[C@H](C)O3)cc1	.	/	/
C[C@H](CO)N1C[C@H](C)[C@@H](CN(C)C(=O)C2CC2)OCc2cnnn2CCCC1=O	49.4!	.	.
COc1cc(/C=C(/C#N)c2nc3ccccc3[nH]2)ccc1OCc1ccc(C(=O)O)o1	.	18	/
C[C@@H]1CN([C@H](C)CO)C(=O)c2cc(NC(=O)Nc3ccc(F)cc3)ccc2O[C@H]1CN(C)C	.	.	.
C[C@@H]1CCCCO[C@H](CN(C)S(=O)(=O)c2cccs2)[C@@H](C)CN([C@H](C)CO)C(=O)c2cc(NC(=O)c3ccccc3)ccc2O1	.	/	.
C[C@@H]1CN([C@@H](C)CO)C(=O)CCCn2nncc2CO[C@@H]1CN(C)C(=O)C1CC1	.	.	.
COc1ccc(S(=O)(=O)Nc2ccc3c(c2)C(=O)N([C@H](C)CO)C[C@@H](C)[C@@H](CN(C)S(=O)(=O)c2ccccc2)OCCCC[C@H](C)O3)cc1	.	.	.
CC(C)c1ccc2nc(NC(=O)C3CC3)sc2c1	?	.	.
CC(C)C[C@H]1CNC(=S)N1C[C@H]1CCCN1C[C@H](CC(C)C)N1C[C@H](Cc2ccc(O)cc2)N(CCc2ccccc2)C1=S	39.1	.	.
C[C@H](CO)N1C[C@H](C)[C@H](CN(C)S(=O)(=O)c2ccc(F)cc2)Oc2c(NS(C)(=O)=O)cccc2C1=O	/	/	.
COc1cc(C(=O)Nc2sc(C)c(C)c2C(=O)O)cc(OC)c1OC	.	.	.
CCCN1C[C@@H](C)[C@@H](OC)CN(C)C(=O)c2cc(NS(=O)(=O)c3cn(C)cn3)ccc2OC[C@H]1C	/	.	.
C[C@H](CO)N1C[C@H](C)[C@H](CN(C)Cc2ccc(-c3ccccc3)cc2)Oc2c(NC(=O)c3nc4ccccc4s3)cccc2C1=O	41	.	.
C[C@H]1CN([C@@H](C)CO)C(=O)Cc2cc(NC(=O)Nc3cccc4ccccc34)ccc2O[C@@H]1CN(C)CC1CC1	.	.	.
CN1[C@@H]2c3ccc(C4=CCCC4)c(=O)n3C[C@H]1[C@H](CO)[C@H]2C(=O)N1CCCCC1	.	.	.
SMILES	DENV2 CPE rescue	SIRT5 block	E-selectin induc
CCNC(=O)CSc1nnc(-c2cccs2)o1	.	17.8	/
Cc1cccc(C)c1NC(=O)CN1CCN(C(=O)c2cc(C3CC3)nn2-c2ccccc2)CC1	81	/	.
CCO[C@@H]1OC(C(=O)N2CCCCCCC2)=C[C@H](C2CC2)[C@H]1CCCO	.	.	/
CC(C)C(=O)N[C@@H]1c2ccccc2CC[C@@H]1OCc1ccccc1	.	/	.
C[C@@H]1CN([C@H](C)CO)C(=O)c2cc(-c3cccnc3)cnc2O[C@@H]1CN(C)C(=O)c1ccccc1F	.	.	.
CC[C@]12c3[nH]c4cc(CCC(=O)N(C)C)ccc4c3CCN1C(=O)[C@@H](CC(=O)NCCc1ccccn1)C[C@@H]2C(=O)N1CCN(C(=O)c2ccco2)CC1	34.8	.	.
C[C@H](CO)N1C[C@H](C)[C@H](CN(C)C)Oc2ccc(NC(=O)Nc3cccc4ccccc34)cc2CC1=O	35	.	.
Cc1noc(C)c1NC(=O)Nc1ccc2c(c1)C(=O)N([C@@H](C)CO)C[C@@H](C)[C@H](CN(C)Cc1ccccc1)O2	.	.	.
Cc1cccc(S(=O)(=O)N2CC[C@@H]3[C@@H](CO)N(C)c4ccc(-c5ccc(C#N)cc5)cc4[C@@H]32)c1	45	.	.
Cn1c(=O)c2[nH]c(CCCc3ccc([N+](=O)[O-])cc3)nc2n(C)c1=O	.	.	.
OCC1OC(n2cnc3c(SCc4ccccc4)ncnc32)C(O)C1O (configuration not stated)	75	.	/
CCCCNc1ccc2c(c1)OC[C@@H](C)NS2(=O)=O	?	.	.
O=C(CSc1nnnn1C1CCCC1)c1ccc2c(c1)OCCO2	/	.	/
CCNC(=O)Nc1ccc2c(c1)C(=O)N(C)[C@H]1CC[C@H](CC(=O)N[C@@H](C)c3ccccc3)O[C@H]1CO2	.	.	.

High-throughput results deposited in PubChem BioAssay by Broad Institute.
